The values below come from PubChem BioAssay AID504383 (The Scripps Research Institute Molecular Screening Center, 2011).

Among all 2,500 compounds or so, about 1,200 (48%) were called active. So high a share suggests a set chosen from earlier hits. This is one part of the list. Values without a mark were called inactive.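 Rule for the calls: active = mean activation above the low control average plus 3 SD, as set in the primary screen (cut at about 12% in these data); inactive = the rest.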

This experiment has as its target Troponin I, cardiac muscle (Homo sapiens) + Troponin T, cardiac muscle (Homo sapiens) + Troponin C, slow skeletal and cardiac muscles (Homo sapiens) (UniProt P19429+P45379+P63316). Put plainly: cardiac RTF calcium sensitivity activators, confirmation, biochemical, IANBD-TnC fluorescence, triplicate (AID 504383).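 Note: 0% = DMSO at 0.472 mM calcium and 100% = DMSO at 2.9 mM calcium.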 The following applies: IANBD-labeled cardiac RTF, Ca2+ sensitivity fluorescence; at 7.2 µM; active compounds read high; scaled from EC20 to saturating calcium; tested at EC20 calcium, 0.472 mM. Summed up: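 Material: labelled regulated thin filaments; Reagent: 0.472 mM calcium; Incubation: 15 min compound incubation with filaments at 25 °C; Detection: filament fluorescence intensity; Evaluation: fluorescence increase normalised to calcium controls; Benchmarks: low control EC20 calcium, high control EC100 calcium.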
Regarding `COc1ccccc1CNC(=O)COC(=O)c1cccc(S(=O)(=O)N2CCOCC2)c1`, the activation was 6.73%.

As to `COc1ccc2nc(C)c3cc(C)oc3c2c1`, the activation is 71.2% (active). Consider `COC(=O)c1ccc(S(=O)(=O)N(CCO)Cc2ccccc2)n1C`, for which the activation was 6.61%. As for `O=C(CCN1C(=O)/C(=C/c2cccs2)SC1=S)NNC(=O)c1cccc(O)c1`, the activation is 7.19%. For `CCCN1C(=O)c2ccccc2NC1c1ccc(O)c(OCC)c1` (configuration not stated), the activation was 14.5% (active).

In the case of `O=C1CSC(=S)N1c1ccc(O)cc1`, the activation was 4.53%. `O=C(NCCN1CCOCC1)c1ccc(CS(=O)(=O)c2c(Cl)cccc2Cl)o1`: the activation was 7.99%. To `CCN(CC)C(=O)Cn1c(C)c(/C=C/c2cc[n+](C)cc2)c2ccccc21` belongs 6.95%; to `Cc1sc(NC(=O)CSc2nnc(C(C)C)n2C)c(C#N)c1C`, 80.6% (active). As to `Cc1ccc2nc(/C(C#N)=C/c3ccc(-c4ccccc4C(=O)O)o3)[nH]c2c1`, the activation was 12.9% (active). For `CC[n+]1c(/C=C/N(C)c2ccccc2)oc2ccccc21`, the activation was 0.87%.

Take `Oc1cccc(Nc2nc(O)c(/C=C3\C=Nc4ccccc43)s2)c1`: the activation was 127% (active).

Take `CCCOc1ccc(-c2nn(-c3ccccc3)cc2/C=C2\SC(N)=NC2=O)cc1`: the activation is -0.61%. Consider `N#Cc1cccc(NC(=O)CSc2ccc3c4c(cccc24)C(=O)c2ccccc2-3)c1`, for which the activation was 15.7% (active). To `Oc1c(N=NC(=S)Nc2ccccc2F)c2ccccc2n1Cc1ccc(F)cc1` belongs 3.17%; to `C/C(=N\NC(=O)c1ccccc1)c1ccc(NC(=O)c2cccs2)cc1`, 3.16%; to `O=C(CNCc1cccs1)Nc1ccc(S(=O)(=O)N2CCCCC2)cc1`, 66.4% (active). For the molecule `CCOC(=O)C1CCCN(C2=NC(=O)/C(=C/c3ccc(N(C)C)cc3)S2)C1` (configuration not stated), the activation is 8.97%.

Consider `C=CCN1C(=O)C(Cc2cccc(Cl)c2)S/C1=N/N=C/c1ccco1` (configuration not stated), for which the activation is 6.48%. Take `N#CC1(NC(=O)CN2CCN(S(=O)(=O)c3ccccc3F)CC2)CCCC1`: the activation was 2.39%. On to `CC(C)c1nnc(N2C(=O)C(O)=C(C(=O)c3cccs3)C2c2ccccc2)s1` (configuration not stated), for which the activation was 7.93%. On to `COc1cc(OC)cc(C(=O)N(Cc2ccco2)c2c(N)n(Cc3ccccc3)c(=O)[nH]c2=O)c1`, for which the activation is 7.79%. To `CC(/C=N/Nc1ccc2nncn2n1)=C\c1ccccc1` belongs 70.4% (active); to `O=C(CC1C(=O)N(c2ccc(Cl)cc2)C(=S)N1CCc1ccncc1)Nc1ccc(F)cc1` (configuration not stated), 3.64%; to `O=C(Cc1ccccc1)Nc1cccc(-c2nc3ncccc3o2)c1`, 15.3% (active). For the molecule `CC1CCN(c2ccc3c(c2)S(=O)(=O)c2cccc(C(=O)NC4CCCCC4)c2C3=O)CC1`, the activation is 1.22%. Regarding `CCN(CC(=O)Nc1c(F)cccc1F)C(=O)CNC(=O)COc1ccccc1`, the activation was -0.22%. With `O=C(NCc1ccc(Cl)cc1)C1CCN(c2cnccn2)CC1`, the activation was 68.5% (active). For `CN1C(=O)c2cccc3c(N(C)C)ccc(c23)C1=O`, the activation is 223% (active).

As for `Oc1[nH]c2ccccc2c1N=Nc1ccccc1Cl`, the activation was 4.59%. As to `O=c1cc2c(c(-c3ccccc3)n1Cc1ccccc1)[C@H](CCO)NC2`, the activation is 16.1% (active).

For the molecule `Fc1ccc(CNC(=S)NCc2ccc(F)cc2)cc1`, the activation was 54.8% (active). `CCCN1C(=O)/C(=C/c2ccc(N3CCOCC3)cc2)NC1=S`: the activation is 217% (active). To `CCN(CC)c1ccc(/C=C(\C#N)C(N)=S)cc1` belongs 45.5% (active); to `CCOc1ccc(C(C(=O)NC2CCCCC2)N(C(=O)Cc2cccs2)c2ccc(-n3cnnn3)c(OC)c2)cc1` (configuration not stated), 3.97%; to `CCN1CCN(Cc2c(O)ccc3c2O/C(=C\c2ccccc2)C3=O)CC1`, 17.9% (active). As to `CC(C)(C)NC(=O)[C@@H]1CN(Cc2cccnc2)CCN1C[C@@H](O)C[C@@H](Cc1ccccc1)C(=O)N[C@H]1c2ccccc2C[C@H]1O`, the activation is 158% (active). Turning to `Oc1ccc2ccc3cccc[n+]3c2c1`, the activation is 68.4% (active). Regarding `COc1ccc(NC(=O)CNS(=O)(=O)c2cccs2)cc1`, the activation was 7.87%. Under `Cc1cc([N+](=O)[O-])ccc1-c1ccc(/C=N/NC(=O)c2ccc(Br)o2)o1` stands 7.92%; under `COc1ccc(CNCc2cccc(Cl)c2)cc1`, 4.73%; under `COCCn1c(SCC(=O)Nc2ccc(NC(=O)c3ccco3)c(OC)c2)nc2ccccc2c1=O`, 14.4% (active). Under `COc1cc(C2C3CN(C)CC=C3C(C#N)=C(N)C2(C#N)C#N)ccc1OC(C)C` (configuration not stated) stands 49.2% (active). Take `Cn1c(=O)c(NCCO)c2c3c(cccc31)C(=O)c1ccccc1-2`: the activation was 4.78%.

For `O=C1CCC(=O)N(O)CCCCCNC(=O)CCC(=O)N(O)CCCCNC(=O)CCC(=O)N(O)CCCCCN1`, the activation was 1.89%. Under `Nc1ccc2nc3c(=O)n(C4CCCCC4)c(=O)[nH]c3nc2c1` stands 16.6% (active); under `COc1ccccc1N1C(C)=CC(=C(C#N)c2nc3ccccc3s2)C=C1C`, 11.1%; under `CCC(C)[C@H](NC(=O)N1CCC(C)CC1)C(=O)OC` (some centres not stated), 11.1%.

On to `Cc1cn2c(N)c(C=C3C=C(Cl)C(=O)C(Cl)=C3)c(=O)nc2s1`, for which the activation is 17.6% (active). With `N#C/C(=C/c1ccc(N2CCCCCC2)o1)c1cccc(F)c1`, the activation was 99.3% (active). To `CCn1cc([N+](=O)[O-])c(C(=O)Nc2ccn(Cc3ccccc3)n2)n1` belongs 19.6% (active); to `COc1cccc2c1C(=O)c1c(O)c3c(c(O)c1C2=O)C[C@@](O)(C(=O)CO)C[C@@H]3OC1CC(N)C(O)C(C)O1` (some centres not stated), 9.17%.

Consider `O=S(=O)(c1ccc(NC(=S)Nc2ccccc2)cc1)N1CCOCC1`, for which the activation is 24.5% (active). Consider `O=C(O)/C=C/C(=O)NCc1csc2ccccc12`, for which the activation was 278% (active). Consider `CC1CCN(c2ccc3c(c2)S(=O)(=O)c2cccc(C(=O)NCc4ccc(F)cc4)c2C3=O)CC1`, for which the activation is 1.28%. For the molecule `O=C(CO/N=C/c1ccccc1OC(F)F)NCc1cccs1`, the activation is 70.3% (active). Take `N#C/C(=C(/O)COC(=O)c1ccccc1O)c1nc2ccccc2s1`: the activation is 5.53%.

As to `CCOC(=O)c1sc2nc(C)nc(SCC(=O)NC3CCS(=O)(=O)C3)c2c1C` (configuration not stated), the activation was 32.3% (active). Under `CN1/C(=C\C=C2/SC(=S)NC2=O)C(C)(C)c2ccccc21` stands 10.1%. Under `Cc1cc(C)n(-c2nc3ccccc3nc2Nc2ccc3[nH]c(=O)[nH]c3c2)n1` stands 15.9% (active); under `COc1ccc(S(=O)(=O)N2CCSC2)cc1C`, 2.98%; under `O=C(/C=C/c1cn(CC(O)CN2CCCCCC2)c2ccccc12)c1cccs1` (configuration not stated), 13.4% (active). For the molecule `CCC12CN3CCN(CC(C3)/C1=N\NC(=O)Nc1ccccc1)C2`, the activation was 4.76%.

For `C/C(=N/NC(=O)Nc1ccccc1)c1ccc(C)cc1`, the activation was 9.45%.

As to `CCCN1CCc2c(sc(NC(=S)NC(=O)c3ccccc3)c2C#N)C1`, the activation was 270% (active).

`O=C(N/N=C/c1cccc([N+](=O)[O-])c1)c1cnccn1`: the activation is 3.15%. Consider `Cc1cc(Br)c2c(c1)C(O)(N1CCCCC1C)C(=O)N2` (configuration not stated), for which the activation was 12.6% (active). As to `CN1CCC(N(CCc2ccccc2)C(=O)CCC(=O)O)CC1`, the activation is 146% (active).

On to `O=S(=O)(Nc1nc2ccccc2nc1N1CCN(c2ccccn2)CC1)c1ccc(Cl)cc1`, for which the activation is 0.27%. For `O=C(NC(=S)Nc1ccc2oc(=O)ccc2c1)c1ccco1`, the activation is 90.7% (active). To `O=C(c1ccc(F)cc1)N1CCN=C1c1ccccc1` belongs 9.85%; to `Cc1c(O)ccc(/C(Cc2ccc3ccccc3n2)=N\N)c1O`, 9.3%.

On to `COCCCn1c(=O)/c(=C\c2cccc(OC)c2OC)s/c1=C(/C#N)C(=O)Nc1ccc(C(=O)O)cc1`, for which the activation was 22.2% (active). Under `O=C(NN1C(=O)/C(=C/c2ccc(O)cc2)SC1=S)c1ccccc1O` stands 9.61%.

As for `COc1ccc(/C=[N+](\[O-])C2N(c3ccccc3)C(=S)SC2(C)C)cc1OC` (configuration not stated), the activation was 5.83%.

For the molecule `C=CCn1cc(/C=C/c2cc[n+](C)cc2)c2ccccc21`, the activation was 5.8%. To `N#Cc1c(NC(=O)C2CC=CCC2C(=O)O)sc2c1CCCCCC2` (configuration not stated) belongs 6.81%; to `CCN(CC)c1ccc(/C=C(\C#N)C(=O)c2ccc(Br)cc2)cc1`, 3.52%. As to `O=c1c(-c2ccc(O)cc2O)coc2cc(O)cc(O)c12`, the activation was 8.85%.

As for `CCN(CC)c1ccc2oc(=O)c(C)nc2c1`, the activation is 364% (active). Under `COc1ccc(C(=O)/C=C/c2cn(CC(O)CN3CCOCC3)c3ccccc23)cc1` (configuration not stated) stands 21.6% (active). Take `Cc1c(C=O)c2ccccn2c1C(=O)c1cccs1`: the activation is 6.64%. With `CN(C)c1ccc(/C=C/C(=O)c2cc(Cl)ccc2O)cc1`, the activation is 5.68%.

Turning to `O=C(NCCNC(=O)c1cccs1)c1ccco1`, the activation was 40.3% (active).

Consider `CS(=O)(=O)c1ccc(C(=O)OCC(=O)Nc2cccnc2Cl)cc1[N+](=O)[O-]`, for which the activation was 13.1% (active). Regarding `CCOc1ccccc1N1CCN(CC(=O)N(CC(C)C)c2c(N)n(CC(C)C)c(=O)[nH]c2=O)CC1`, the activation was 35.3% (active). Under `CN(C)c1ccc(/C=C(\C#N)C(=O)Nc2nc3c(s2)CCN(Cc2ccccc2)C3)cc1` stands 6.43%; under `O=C(c1cc(Cl)ccc1O)N1CCN(S(=O)(=O)c2cccs2)CC1`, 683% (active). Under `CC(=O)N(c1ccccc1)C1SC(=O)N(c2ccccc2)C1=O` (configuration not stated) stands 9.18%; under `Cn1cccc1/C=C1\SC(=S)N(NC(=O)c2ccc(Cl)cc2)C1=O`, 16.8% (active); under `O=C(c1c[nH]c(C(=O)C(Cl)(Cl)Cl)c1)c1c(F)cccc1F`, 3920% (active). With `O=C(C1CCN(Cc2ccc(OCc3ccccc3)cc2)CC1)N1CCCC1`, the activation is -1.48%.
